Test results from ChEMBL document CHEMBL1828503, “Design, synthesis and docking studies of quinoline-oxazolidinone hybrid molecules and their antitubercular properties” (2011).
In brackets after ≈: the same amount, converted by molar mass.

Legend:
Type in all cases: functional
[1] = system: Mycobacterium tuberculosis; assay: Antimicrobial activity against Mycobacterium tuberculosis H37Rv ATCC 27294 assessed as growth inhibition after 7 days by resazurin assay
[2] = system: Mycolicibacterium fortuitum; assay: Antimicrobial activity against Mycobacterium fortuitum ATCC 19542 after 7 days by resazurin assay; settings: ATCC 19542, 168 h
How it was run: (§1)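 Resazurin microplate assay. Culture added to fresh medium in 96-well plates. Compound stocks 2 mg/mL in DMF. DMF-only controls, with rifampicin and isoniazid as references. Incubated 7 days at 37 °C, then 0.01% resazurin in water added. Blue-to-pink change read after 1 h at 37 °C. MIC taken as the lowest concentration preventing the colour change.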

Pseudomonas aeruginosa = assay: Antimicrobial activity against Pseudomonas aeruginosa ATCC 27853 after 18 to 48 hrs by serial dilution method
[3] = system: Mycobacterium tuberculosis; assay: Antimicrobial activity against Mycobacterium tuberculosis H37Rv ATCC 27294 after 7 days by resazurin assay; settings: H37Rv ATCC 27294, 168 h
How it was run: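 M. tuberculosis H37Rv ATCC 27294 culture diluted into fresh medium in 96-well microtitre plates. Compounds were taken from 2 mg/mL stocks in DMF, with DMF-only control tubes and rifampicin and isoniazid as references. Plates were incubated 37 °C for 7 days, then 0.01% aqueous resazurin was added and read after 1 h at 37 °C. MIC is the lowest concentration preventing the blue-to-pink change.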

Escherichia coli = assay: Antimicrobial activity against Escherichia coli ATCC 25922 after 18 to 48 hrs by serial dilution method
[4] = system: Mycolicibacterium smegmatis; assay: Antimicrobial activity against Mycobacterium smegmatis ATCC 19420 after 7 days by resazurin assay; settings: ATCC 19420, 168 h; how it was run: as §1
Streptococcus pyogenes = assay: Antimicrobial activity against Streptococcus pyogenes clinical isolate after 18 to 48 hrs by serial dilution method
Staphylococcus aureus = assay: Antimicrobial activity against Staphylococcus aureus ATCC 25923 after 18 to 48 hrs by serial dilution method
Klebsiella pneumoniae = assay: Antimicrobial activity against Klebsiella pneumoniae clinical isolate after 18 to 48 hrs by serial dilution method

SMILES | growth inhibition (GI) [1] [%] | MIC [2] [µg/mL] | MIC (Pseudomonas aeruginosa) [µg/mL] | MIC [3] [µg/mL] | MIC (Escherichia coli) [µg/mL] | MIC [4] [µg/mL] | MIC (Streptococcus pyogenes) [µg/mL] | MIC (Staphylococcus aureus) [µg/mL] | MIC (Klebsiella pneumoniae) [µg/mL]
CCN1CCN(CC2CN(CC(=O)Nc3cc(C)nc4ccc(OC)cc34)C(=O)O2)CC1 (stereo not given) | 85 | 100 (≈ 226 µM) | 0.8 (≈ 1.81 µM) | 10 (≈ 22.6 µM) | 1.6 (≈ 3.62 µM) | 100 (≈ 226 µM) | 0.2 (≈ 0.453 µM) | 0.8 (≈ 1.81 µM) | 1.6 (≈ 3.62 µM)
COc1ccc(C(=O)NCC2CN(c3cc(C)nc4ccc(OC)cc34)C(=O)O2)c(C)c1 (stereo not given) | 85 | 100 (≈ 230 µM) | 3.12 (≈ 7.18 µM) | 1 (≈ 2.3 µM) | 1.6 (≈ 3.67 µM) | 100 (≈ 230 µM) | 1.6 (≈ 3.67 µM) | 0.8 (≈ 1.84 µM) | 0.8 (≈ 1.84 µM)
COc1ccc2nc(C)cc(N3CC(CNC(=O)c4ccc(C)cc4)OC3=O)c2c1 (stereo not given) | 0 | 100 (≈ 247 µM) | 3.12 (≈ 7.71 µM) | 100 (≈ 247 µM) | 3.12 (≈ 7.71 µM) | 100 (≈ 247 µM) | 1.6 (≈ 3.95 µM) | 3.12 (≈ 7.71 µM) | 3.12 (≈ 7.71 µM)
COc1ccc2nc(C)cc(N3CC(CNC(=O)C4CCC4)OC3=O)c2c1 (stereo not given) | 85 | 100 (≈ 271 µM) | 3.12 (≈ 8.46 µM) | 2.5 (≈ 6.77 µM) | 1.6 (≈ 4.33 µM) | 100 (≈ 271 µM) | 1.6 (≈ 4.33 µM) | 1.6 (≈ 4.33 µM) | 6.25 (≈ 16.9 µM)
COc1ccc2nc(C)cc(NC(=O)CN3CC(CN(C)C)OC3=O)c2c1 (stereo not given) | 95 | 10 (≈ 26.9 µM) | 0.2 (≈ 0.537 µM) | 0.625 (≈ 1.68 µM) | 0.2 (≈ 0.537 µM) | 2.5 (≈ 6.71 µM) | 0.8 (≈ 2.15 µM) | 0.8 (≈ 2.15 µM) | 0.4 (≈ 1.07 µM)
COc1ccc2nc(C)cc(NC(=O)CN3CC(CN4CCN(C)CC4)OC3=O)c2c1 (stereo not given) | 90 | 10 (≈ 23.4 µM) | 1.6 (≈ 3.74 µM) | 1 (≈ 2.34 µM) | 0.4 (≈ 0.936 µM) | 10 (≈ 23.4 µM) | 0.4 (≈ 0.936 µM) | 0.8 (≈ 1.87 µM) | 0.1 (≈ 0.234 µM)
NNC(=O)c1ccncc1 [ISONIAZID] | >95 | 12.5 (≈ 91.1 µM) |  | 0.7 (≈ 5.1 µM) |  | 50 (≈ 365 µM) |  |  | 
CO[C@H]1/C=C/O[C@@]2(C)Oc3c(C)c(O)c4c(O)c(c(/C=N/N5CCN(C)CC5)c(O)c4c3C2=O)NC(=O)/C(C)=C\C=C\[C@H](C)[C@H](O)[C@@H](C)[C@@H](O)[C@@H](C)[C@H](OC(C)=O)[C@@H]1C [RIFAMPIN] | >95 | 1.5 (≈ 1.82 µM) |  | 0.5 (≈ 0.608 µM) |  | 1.5 (≈ 1.82 µM) |  |  | 
COc1ccc2nc(C)cc(NC(=O)CN3CC(CN4CCN(C(C)(C)C)CC4)OC3=O)c2c1 (stereo not given) | 0 | 100 (≈ 213 µM) | 0.8 (≈ 1.7 µM) | 100 (≈ 213 µM) | 1.6 (≈ 3.41 µM) | 100 (≈ 213 µM) | 0.8 (≈ 1.7 µM) | 1.6 (≈ 3.41 µM) | 1.6 (≈ 3.41 µM)
COc1ccc2nc(C)cc(NC(=O)CN3CC(CN4CCC(C)CC4)OC3=O)c2c1 (stereo not given) | 0 | 100 (≈ 234 µM) | > 12.5 | 100 (≈ 234 µM) | 6.25 (≈ 14.7 µM) | 100 (≈ 234 µM) | 6.25 (≈ 14.7 µM) | > 12.5 | 6.25 (≈ 14.7 µM)
COc1ccc2nc(C)cc(N3CC(CNC(=O)c4ccccc4)OC3=O)c2c1 (stereo not given) | 0 | 100 (≈ 255 µM) | > 12.5 | 100 (≈ 255 µM) | > 12.5 | 100 (≈ 255 µM) | 3.12 (≈ 7.98 µM) | 3.12 (≈ 7.98 µM) | 6.25 (≈ 16 µM)
COc1ccc2nc(C)cc(NC(=O)CN3CC(CNC4CC4)OC3=O)c2c1 (stereo not given) | 90 | 100 (≈ 260 µM) | 1.6 (≈ 4.16 µM) | 10 (≈ 26 µM) | > 12.5 | 100 (≈ 260 µM) | 3.12 (≈ 8.13 µM) | 1.6 (≈ 4.16 µM) | > 12.5
COc1ccc2nc(C)cc(NC(=O)CN3CC(CN4CCCC4)OC3=O)c2c1 (stereo not given) | 0 | 100 (≈ 251 µM) | 1.6 (≈ 4.02 µM) | 100 (≈ 251 µM) | > 12.5 | 100 (≈ 251 µM) | 3.12 (≈ 7.84 µM) | 6.25 (≈ 15.7 µM) | > 12.5
COc1ccc2nc(C)cc(N3CC(CNC(=O)c4ccccc4F)OC3=O)c2c1 (stereo not given) | 90 | 10 (≈ 24.4 µM) | 3.12 (≈ 7.63 µM) | 1 (≈ 2.44 µM) | 6.25 (≈ 15.3 µM) | 5 (≈ 12.2 µM) | 3.12 (≈ 7.63 µM) | 1.6 (≈ 3.91 µM) | 6.25 (≈ 15.3 µM)
CCN(CC)CC1CN(CC(=O)Nc2cc(C)nc3ccc(OC)cc23)C(=O)O1 (stereo not given) | 90 | 10 (≈ 25 µM) | 0.4 (≈ 0.999 µM) | 1 (≈ 2.5 µM) | 0.4 (≈ 0.999 µM) | 10 (≈ 25 µM) | 3.12 (≈ 7.8 µM) | 1.6 (≈ 4 µM) | 0.1 (≈ 0.25 µM)
